Measured values from ChEMBL document CHEMBL1149128, “Novel endoperoxide antimalarials: synthesis, heme binding, and antimalarial activity” (J Med Chem, 2004).
One block for each compound: values may come before it.

How the values were obtained:
Homo sapiens [1] = organism: Homo sapiens; experiment: Lysis of human erythrocytes at a concentration of 1 mM for 30 minutes at 37 degree C; type: functional
How it was run: (§1)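 Washed human erythrocytes (0.4 × 10⁸ cells) in phosphate-buffered saline with no protein in the medium; compound at 1 mM final; 30 min at 37 °C. Cells pelleted, then supernatant absorbance compared with freeze-thawed cells to give percent hemolysis.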

Plasmodium falciparum = experiment: In vitro antimalarial activity against Plasmodium falciparum D10
Homo sapiens [2] = organism: Homo sapiens; experiment: Compound was evaluated for the lysis of human erythrocytes at a concentration of 1 mM for 30 minutes at 37 degree C; type: functional; how it was run: as §1

Compound: C[C@@H]1OO[C@H](CC(=O)OC23CC4CC(CC(C4)C2)C3)[C@@H]2O[C@@H]21
Hemolysis (Homo sapiens [1]): 4%
IC50 (Plasmodium falciparum): 5000 nM

Compound: C[C@@H]1OO[C@H](CC(=O)OC23CC4CC(CC(C4)C2)C3)[C@H]2O[C@H]21
Hemolysis (Homo sapiens [1]): 6%
IC50 (Plasmodium falciparum): 1300 nM

Compound: C1CCC([C@H]2OO[C@@H](C3CCCCC3)[C@H]3O[C@H]32)CC1
Hemolysis (Homo sapiens [1]): 5%
IC50 (Plasmodium falciparum): 320 nM

Compound: CCCCCCC[C@H]1OO[C@@H](CCC)[C@H]2O[C@H]21
Hemolysis (Homo sapiens [1]): 51%
IC50 (Plasmodium falciparum): > 10000 nM

Compound: C1=C[C@@H](C2CCCC2)OOC1
Hemolysis (Homo sapiens [1]): 11%
IC50 (Plasmodium falciparum): > 10000 nM

Compound: C1CCC([C@H]2OO[C@@H](C3CCCC3)[C@@H]3O[C@@H]32)C1
Hemolysis (Homo sapiens [1]): 8%
IC50 (Plasmodium falciparum): 500 nM

Compound: c1ccc([C@H]2OO[C@@H](C3CCCCC3)[C@@H]3O[C@@H]32)cc1
Hemolysis (Homo sapiens [1]): 2%
IC50 (Plasmodium falciparum): > 10000 nM

Compound: CCCCCCC[C@@H]1C=C[C@H](CCC)OO1
Hemolysis (Homo sapiens [1]): 62%
IC50 (Plasmodium falciparum): > 10000 nM

Compound: C1CCC([C@H]2OOC[C@@H]3O[C@@H]32)C1
Hemolysis (Homo sapiens [1]): 1%
IC50 (Plasmodium falciparum): 1400 nM

Compound: C1CCC([C@H]2OOC[C@@H]3O[C@@H]32)CC1
Hemolysis (Homo sapiens [1]): 2%
IC50 (Plasmodium falciparum): > 10000 nM

Compound: C1C2CC3CC1CC([C@H]1OOC[C@@H]4O[C@@H]41)(C2)C3
Hemolysis (Homo sapiens [1]): 41%
IC50 (Plasmodium falciparum): 4000 nM

IC50 (Plasmodium falciparum): > 10000 nM
Compound: O=C(C1CCCCC1)[C@H]1O[C@H]1[C@@H](O)C1CCCCC1
Hemolysis (Homo sapiens [1]): 8%

Compound: c1ccc([C@H]2OO[C@@H](c3ccccc3)[C@@H]3O[C@@H]32)cc1
Hemolysis (Homo sapiens [1]): 5%
IC50 (Plasmodium falciparum): > 10000 nM

Compound: C1CCC(C[C@H]2OOC[C@@H]3O[C@@H]32)CC1
Hemolysis (Homo sapiens [1]): 3%
IC50 (Plasmodium falciparum): > 10000 nM

Compound: C1=C[C@H](C2CCCC2)OO[C@@H]1C1CCCC1
Hemolysis (Homo sapiens [1]): 52%
IC50 (Plasmodium falciparum): 600 nM

Compound: C1=C[C@@H](C2CCCCC2)OOC1
Hemolysis (Homo sapiens [1]): 100%
IC50 (Plasmodium falciparum): 3200 nM

Compound: C1=C[C@H](C2CCCCC2)OO[C@@H]1C1CCCCC1
Hemolysis (Homo sapiens [1]): 100%
IC50 (Plasmodium falciparum): 1200 nM

Compound: C1CCC([C@H]2OOC[C@H]3O[C@@H]23)C1
Hemolysis (Homo sapiens [1]): 1%
IC50 (Plasmodium falciparum): 1400 nM

Compound: C[C@H]1C=C[C@@H](CCCO)OO1
Hemolysis (Homo sapiens [1]): 0%
IC50 (Plasmodium falciparum): 2500 nM

Compound: C1CC([C@H]2OO[C@@H](C3CCC3)[C@@H]3O[C@@H]32)C1
Hemolysis (Homo sapiens [1]): 1%
IC50 (Plasmodium falciparum): 2900 nM

Compound: CCCCCCC[C@H]1OO[C@@H](CCC)[C@@H]2O[C@@H]21
Hemolysis (Homo sapiens [1]): 47%
IC50 (Plasmodium falciparum): > 10000 nM

Compound: C1=C[C@H](C2CCC2)OO[C@@H]1C1CCC1
Hemolysis (Homo sapiens [1]): 32%
IC50 (Plasmodium falciparum): > 10000 nM

Compound: C1=C[C@@H](CC2CCCCC2)OOC1
Hemolysis (Homo sapiens [1]): 100%
IC50 (Plasmodium falciparum): 9500 nM

Compound: C1CCC(C[C@H]2OOC[C@H]3O[C@@H]23)CC1
Hemolysis (Homo sapiens [1]): 6%
IC50 (Plasmodium falciparum): 2000 nM

Compound: c1ccc(C2(c3ccccc3)OOCC3OC32)cc1 (stereo not given)
Hemolysis (Homo sapiens [1]): 1%
IC50 (Plasmodium falciparum): 5000 nM

Compound: C1CC([C@H]2OO[C@@H](C3CCC3)[C@H]3O[C@H]32)C1
Hemolysis (Homo sapiens [1]): 1%
IC50 (Plasmodium falciparum): 1600 nM

Compound: C[C@]12COO[C@H](c3ccccc3)[C@H]1O2
Hemolysis (Homo sapiens [1]): 2%
IC50 (Plasmodium falciparum): > 10000 nM

Compound: C[C@H]1C=C[C@@H](c2ccccc2)OO1
Hemolysis (Homo sapiens [1]): 32%
IC50 (Plasmodium falciparum): > 10000 nM

Compound: C1=C[C@H](c2ccccc2)OO[C@@H]1c1ccccc1
Hemolysis (Homo sapiens [1]): 4%
IC50 (Plasmodium falciparum): 6000 nM

Compound: C1=C[C@@H](C23C[C@H]4C[C@@H](C2)C[C@@H](C3)C4)OOC1
Hemolysis (Homo sapiens [1]): 100%
IC50 (Plasmodium falciparum): 1300 nM

Compound: C[C@@H]1OO[C@H](c2ccccc2)[C@H]2O[C@H]21
Hemolysis (Homo sapiens [1]): 2%
IC50 (Plasmodium falciparum): > 10000 nM

Compound: C1CCC([C@H]2OO[C@@H](C3CCCCC3)[C@@H]3O[C@@H]32)CC1
Hemolysis (Homo sapiens [1]): 6%
IC50 (Plasmodium falciparum): 500 nM

Compound: C[C@H]1C=C[C@@H](CC(=O)OC23C[C@H]4C[C@@H](C2)C[C@@H](C3)C4)OO1
Hemolysis (Homo sapiens [1]): 27%
IC50 (Plasmodium falciparum): 1000 nM

Compound: CCC[C@H]1C=C[C@@H](CCC)OO1
Hemolysis (Homo sapiens [1]): 2%
IC50 (Plasmodium falciparum): > 10000 nM

Compound: C1=C[C@H](C2CCCCC2)OO[C@@H]1c1ccccc1
Hemolysis (Homo sapiens [1]): 9%
IC50 (Plasmodium falciparum): 8100 nM

Compound: C1CCC([C@H]2OO[C@@H](C3CCCC3)[C@H]3O[C@H]32)C1
Hemolysis (Homo sapiens [1]): 9%
IC50 (Plasmodium falciparum): 500 nM

Compound: O=C(c1ccccc1)[C@H]1O[C@H]1[C@@H](O)c1ccccc1 (stereo in doubt; 7j)
Hemolysis (Homo sapiens [1]): 2%

Compound: C[C@@H]1CC[C@H]2[C@@H](C)C(=O)O[C@@H]3O[C@@]4(C)CC[C@@H]1[C@]32OO4 [ARTEMISININ]
Hemolysis (Homo sapiens [2]): 4%

Compound: CCN(CC)CCCC(C)Nc1ccnc2cc(Cl)ccc12 (stereo not given) [CHLOROQUINE]
Hemolysis (Homo sapiens [1]): 1%
